Article PMC3240942 (Molecular cell, 2011)

What was measured:
Sirt1 [1] = target: T1, Sirt1 (Mus musculus, UniProt Q923E4); conditions: binds to deacetylase core of Sirt1; ref Kim et al., 2008; Zhao et al.; cited from earlier work
T1 sequence (Q923E4 1-737): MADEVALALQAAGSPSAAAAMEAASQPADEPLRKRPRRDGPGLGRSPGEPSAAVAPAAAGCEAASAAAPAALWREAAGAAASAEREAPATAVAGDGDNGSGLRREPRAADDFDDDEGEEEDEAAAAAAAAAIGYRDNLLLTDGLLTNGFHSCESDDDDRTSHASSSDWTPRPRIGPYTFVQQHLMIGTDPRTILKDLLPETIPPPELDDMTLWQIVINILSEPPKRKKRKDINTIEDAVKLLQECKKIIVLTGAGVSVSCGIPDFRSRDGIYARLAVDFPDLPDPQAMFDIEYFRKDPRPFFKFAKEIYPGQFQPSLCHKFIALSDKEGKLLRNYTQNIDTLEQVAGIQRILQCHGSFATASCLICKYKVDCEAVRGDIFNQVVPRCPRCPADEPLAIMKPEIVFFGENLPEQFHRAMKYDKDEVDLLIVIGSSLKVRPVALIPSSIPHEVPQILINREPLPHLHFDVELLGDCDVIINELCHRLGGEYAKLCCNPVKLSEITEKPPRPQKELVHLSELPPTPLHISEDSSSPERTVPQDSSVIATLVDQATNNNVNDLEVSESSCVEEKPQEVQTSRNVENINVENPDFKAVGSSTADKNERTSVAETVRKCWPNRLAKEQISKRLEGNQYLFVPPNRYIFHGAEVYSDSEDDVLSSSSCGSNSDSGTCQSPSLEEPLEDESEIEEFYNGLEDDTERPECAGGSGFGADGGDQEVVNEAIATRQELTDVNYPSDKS

Sirt1 [2] = target: T1, Sirt1; assay: Inhibition of Sirt1 deacetylation of p53 in transfected H1299 cells; format: cell-based; conditions: 10-fold molar excess of expression vector, 20 μM etoposide 1 hr
How it was run: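 H1299 cells transiently co-transfected with expression vectors for p53 and V5-tagged Sirt1, plus a 10-fold molar excess of a vector expressing the Flag-tagged test peptide (with or without a nuclear localization signal). After 48 h, cells are exposed to 20 μM etoposide for 1 hr before harvest. Acetylated p53 is detected by immunoblot with an antibody specific for acetyl-K382.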

In the case of “DBC1: Deleted in Breast Cancer 1, endogenous Sirt1 inhibitor”, the “effect on Sirt1 activity” value (Sirt1 [1]) is given as “inhibits its activity” and the “inhibition of Sirt1 activity in vivo (p53 deacetylation)” value (Sirt1 [2]) is given as “also inhibited Sirt1 activity”.
